Experiment: Toxicity liver stage against HepG2, at 10uM
Type: cell-based
Design: test concentration 10 uM, cell line HepG2-A16-CD81EGFP
Details: human, HepG2-A16-CD81EGFP cells; read-out: INHIBITION
Outline: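 Uninfected HepG2-A16-CD81EGFP cells, 3 × 10^3 per well, 1536-well, plated on prespotted compound at 10 μM final, parasite-free screening media added to match infected plates; puromycin 10 μM positive, DMSO 0.5% negative; run in parallel with 48 h PbLuc assay at 37 °C, 5% CO2; viability by CellTiter-Glo luminescence, normalized to controls.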

c1ccc(O[C@H]2COCCN(CC3CC3)C2)cc1
cytotoxicity at 10 µM: 5.76%

COc1ccc(C(=O)N2CCN3C(=O)CNC(=O)[C@@H]3C2)cc1
cytotoxicity at 10 µM: -7.1%

CCN(CC)CC[C@H]1CN(C(=O)CC(C)(C)C)CC[C@H]1CC(=O)O
cytotoxicity at 10 µM: -0.668%

CSc1ncccc1C(=O)N(CCO)Cc1ccccc1
cytotoxicity at 10 µM: 2.22%

O=C(c1cccc(C(F)(F)F)c1)N1CC(=O)N(C2CCC2)CC(O)C1 (stereo unspecified)
cytotoxicity at 10 µM: -3.16%

Cc1ccc2c(c1)C1(CC(=O)Nc3[nH]ncc31)C(=O)N2C (stereo unspecified)
cytotoxicity at 10 µM: -1.6%

N#Cc1nc(COc2ccc3c(c2)OCO3)oc1N1CCCCCC1
cytotoxicity at 10 µM: -34.6%

CC1CC(=O)c2cc(C(=O)N3CCc4ccccc43)c(=O)[nH]c2C1 (stereo unspecified)
cytotoxicity at 10 µM: -5.67%

Cn1cc(NC(=O)CNC(=O)N2CCN(c3ccccc3)CC2)cn1
cytotoxicity at 10 µM: 0.0207%

Cn1nc(N2CCCC(C(=O)Nc3nccs3)C2)ccc1=O (stereo unspecified)
cytotoxicity at 10 µM: 3.19%

CCOC(=O)CN1CCC2(CCCN(CCOc3ccccc3)C2)C1 (stereo unspecified)
cytotoxicity at 10 µM: -2.63%

Cn1cccc1C(=O)N1CCc2ccc(=O)n(C)c2CC1
cytotoxicity at 10 µM: -0.756%

Cc1cc(C(=O)N2C[C@@H]3COC[C@]3(c3nnc(C(C)C)o3)C2)on1
cytotoxicity at 10 µM: -2.52%

CCOc1cc(C)c(-c2cc(N)[nH]n2)cc1OCC
cytotoxicity at 10 µM: -7.27%

O=c1c2cn[nH]c2nc(SCCN2CCOCC2)n1-c1ccccc1
cytotoxicity at 10 µM: 0.219%

CCO[C@@H]1CO[C@@]2(CCCN(C(=O)c3ccc(OC)c(F)c3)C2)C1
cytotoxicity at 10 µM: 3.02%

CCn1cc(S(=O)(=O)N(CCc2ccccc2)Cc2ccn(C)n2)cn1
cytotoxicity at 10 µM: 2.6%

Cc1ccc(NC(=O)c2n[nH]c(-n3cnnc3)n2)cc1C
cytotoxicity at 10 µM: -1.4%

CCCC(=O)NCCc1cc(NC)nc(-c2ccccn2)n1
cytotoxicity at 10 µM: 1.12%

CCC(=O)NCCc1cc2nc(-c3ccncc3)ccn2n1
cytotoxicity at 10 µM: 1.65%

CC(C)NC(=O)N1CCCCCC1C1CCN(c2ncccn2)CC1 (stereo unspecified)
cytotoxicity at 10 µM: -23.2%

Cc1cc(N(C)C)nc(N2CCn3c(nnc3C3CC3)C2)n1
cytotoxicity at 10 µM: 0.485%

CS(=O)(=O)CCn1ccc(NC(=O)Cc2ccccc2F)n1
cytotoxicity at 10 µM: 3.73%

CC(O)CN(C(=O)NC1CCN(CC2CCCCC2)CC1)C(C)C (stereo unspecified)
cytotoxicity at 10 µM: 7.46%

Cc1noc(C)c1CN(C)C(=O)C1CCCCN1CC(C)C (stereo unspecified)
cytotoxicity at 10 µM: 2.64%

Cc1cccc2nc(CN3CCCC(C)C3)cc(=O)n12 (stereo unspecified)
cytotoxicity at 10 µM: 2.46%

Cc1ccc(C(=O)Nc2ccccc2N2CCCC2)n1C
cytotoxicity at 10 µM: 5.55%

CN(CCOc1ccc(F)cc1)S(=O)(=O)c1cnn(C)c1
cytotoxicity at 10 µM: -3.23%

Cc1ccc(CNC(=O)C2CCN(C(=O)C(C)C)CC2)n1C
cytotoxicity at 10 µM: 5.71%

CCC(CC)N(Cc1cc(=O)n(C)c(=O)n1C)C1CC1
cytotoxicity at 10 µM: 15.8%

Cc1nnc(C(C)Nc2cccc(COCCOC(C)C)c2)o1 (stereo unspecified)
cytotoxicity at 10 µM: 2.29%

CN(C1CCN(c2ccccn2)CC1)S(=O)(=O)c1ccccc1F
cytotoxicity at 10 µM: 14%

COCCNC(=O)C1(c2ccc(C)c(OC)c2)CCCC1
cytotoxicity at 10 µM: -3.21%

Fc1ccc(CNC2CCN(CCc3ccncc3)CC2)cc1F
cytotoxicity at 10 µM: -12.6%

Cc1ccc(CNC(=O)C2CCCCN2C(=O)OC(C)(C)C)cn1 (stereo unspecified)
cytotoxicity at 10 µM: -0.408%

Cc1nc(C)n(C2CCCN(C(=O)CCc3cn(C)nc3C)C2)n1 (stereo unspecified)
cytotoxicity at 10 µM: -11.5%

O=C(NCCSCc1ccc(Br)s1)C1CCCN(C(=O)c2cccs2)C1 (stereo unspecified)
cytotoxicity at 10 µM: -1.79%

COc1ncnc(N)c1CNCCOc1ccccc1Cl
cytotoxicity at 10 µM: 6.24%

CCCN1C(=O)C2(CCCCC2)NC1c1c[nH]nc1-c1cccnc1 (stereo unspecified)
cytotoxicity at 10 µM: 4.59%

CC(C)=CCN1CCN(C(=O)C2CC2)CC1
cytotoxicity at 10 µM: 6.64%

CC(C)c1nccn1CCn1cnc2ccsc2c1=O
cytotoxicity at 10 µM: 4.4%

NS(=O)(=O)c1cnn(-c2ccc(NC(=O)C3CCCCC3)cn2)c1
cytotoxicity at 10 µM: 2.27%

CCOc1cc(CNC(C)c2ccc(F)cc2)ccn1 (stereo unspecified)
cytotoxicity at 10 µM: 10.9%

c1ccc(Cc2nc(CNCCn3cccn3)cs2)cc1
cytotoxicity at 10 µM: -2.79%

CSc1ccc(OCCN2CCNC(=O)CC2)cc1
cytotoxicity at 10 µM: 5.59%

COc1ccccc1CN(Cc1nc(Cc2ccccc2)no1)C1CC1
cytotoxicity at 10 µM: 9.54%

CC(C)(C)C(O)CN1CCN(CC(=O)NCC(F)(F)F)CC1 (stereo unspecified)
cytotoxicity at 10 µM: -10.2%

Cc1cc(NCC(C)C)ccc1C(=O)N(C)C
cytotoxicity at 10 µM: 9.86%

COCC1CN(C(=O)Nc2cc(Br)ccc2F)CCO1 (stereo unspecified)
cytotoxicity at 10 µM: -0.749%

Cc1nc(C2CCCN(C(=O)CN3CCCNC3=O)C2)sc1C (stereo unspecified)
cytotoxicity at 10 µM: 10.4%

Cn1cc(N2CCC(NC(=O)c3c(F)cccc3F)C2=O)cn1 (stereo unspecified)
cytotoxicity at 10 µM: 2.5%

CCn1cnnc1C1CCN(C(=O)c2cnc3ccccc3n2)CC1
cytotoxicity at 10 µM: -8.59%

CC(=O)NCc1nnn2c1CN(c1ncc(C)cn1)CCC2
cytotoxicity at 10 µM: -102%

CN(CCCc1cnn(C)c1)c1nccc(-c2cc(C(=O)O)ccn2)n1
cytotoxicity at 10 µM: -3.29%

CN(CC1(CO)CCOCC1)[C@@H]1c2ccccc2C2(CCNCC2)[C@H]1O
cytotoxicity at 10 µM: -6.87%

CCCN1CCN(C(=O)c2cccc(C)n2)[C@H]2CS(=O)(=O)C[C@H]21
cytotoxicity at 10 µM: 2.13%

CC1(C)CNC(=O)c2nc(C3CCN(C(=O)C4CC4)CC3)[nH]c2C1
cytotoxicity at 10 µM: 2.26%

CC(C)(C)CC(=O)N1CCC(n2cc(C3(O)CCCC3)nn2)CC1
cytotoxicity at 10 µM: 8.64%

CCOCc1nc(-c2cccc(OC)c2OC)n(C2CCN(C)CC2)n1
cytotoxicity at 10 µM: -1.76%

CC(C1CCN(Cc2c(Cl)ccc(O)c2Cl)CC1)N1CCN(C)CC1 (stereo unspecified)
cytotoxicity at 10 µM: -12%

CN(Cc1nccs1)C1CCN(c2ncccn2)CC1
cytotoxicity at 10 µM: 10.1%

Cc1cnn(CC2CCN(c3cc(C(C)C)nc4ccnn34)CC2)c1
cytotoxicity at 10 µM: -10.5%

O=S(=O)(N1CCOCC1)N1CCCCC1CCc1ccc(O)cc1 (stereo unspecified)
cytotoxicity at 10 µM: -4.44%

CCS(=O)(=O)N1CCC(c2nnc(CN3CCCCCC3)n2C)CC1
cytotoxicity at 10 µM: -8.01%

N#Cc1cccc(OC23CCCN(CC2)C3)c1 (stereo unspecified)
cytotoxicity at 10 µM: 1.73%

Cc1cccc2[nH]c(-c3cn(C4CCNCC4)nn3)nc12
cytotoxicity at 10 µM: -6.47%

CN(C)CC(=O)N1CCc2cccc(S(=O)(=O)N3CCOCC3)c2C1
cytotoxicity at 10 µM: 6.8%

CCCN1CCCC2(CCN(Cc3cncn3C3CCCC3)C2)C1=O (stereo unspecified)
cytotoxicity at 10 µM: -13%

CCCN1CCCC2(CCN(S(=O)(=O)c3cc(C)nn3CC)C2)C1=O (stereo unspecified)
cytotoxicity at 10 µM: 4.82%

CCc1cc(N2CCC(NCCc3ccc(C)o3)CC2)nc(C)n1
cytotoxicity at 10 µM: -0.554%

CC(C)N1CCCC(C(=O)N2CCN(c3cccc(C(=O)O)c3)CC2)C1 (stereo unspecified)
cytotoxicity at 10 µM: 9.45%

CC1=C(C(=O)NCc2cccnc2-n2cnc3ccccc32)OCCO1
cytotoxicity at 10 µM: -2%

Cc1c(NC(=O)NC2CN3CCC2CC3)cccc1C(=O)N1CCCC1 (stereo unspecified)
cytotoxicity at 10 µM: 10.1%

CCCc1ccc(CN2CCC3(CCC(=O)N(C)CC3)CC2)o1
cytotoxicity at 10 µM: -4.35%

CC(=O)N1CCN(Cc2ccc(C(F)(F)F)c(F)c2)CC(O)C1 (stereo unspecified)
cytotoxicity at 10 µM: -2.2%

CC(=O)N1CCCN(C(=O)c2cnn(C(C)(C)C)c2C)CC1
cytotoxicity at 10 µM: 2.89%

Cc1nnc(NC(=O)NCc2ccc(OC(C)C)nc2)s1
cytotoxicity at 10 µM: -10.4%

Cc1nn(C)c(C)c1NC(=O)CN1CCN(c2nccs2)C(C)C1 (stereo unspecified)
cytotoxicity at 10 µM: -5.55%

Cc1cc2n(n1)CC(CNCc1ccc(Oc3ccccc3)nc1)CN2 (stereo unspecified)
cytotoxicity at 10 µM: -10.1%

CC(C)c1noc(CCCC(=O)N2CCN(Cc3ccsc3)CC2)n1
cytotoxicity at 10 µM: -5.19%

O=C(c1ccc2c(c1)COC2)N1CCN(CCO)CC1
cytotoxicity at 10 µM: -16.5%

CCn1ncc2c1CCCC2NCc1ccc(OC)c(F)c1 (stereo unspecified)
cytotoxicity at 10 µM: -6.07%

CCCc1noc(CN2CCC(c3ccnn3CCO)CC2)n1
cytotoxicity at 10 µM: -19.9%

CC(c1cc(F)ccc1F)N(C)C(=O)NCc1ccnc(N(C)C)c1 (stereo unspecified)
cytotoxicity at 10 µM: -16.8%

Cc1nnc2n1CCN(C(=O)c1ccnc(N(C)C)c1)C2
cytotoxicity at 10 µM: -16.2%

CCC(CC)C(=O)N(C)CC(=O)Nc1ccc(Br)cn1
cytotoxicity at 10 µM: -11.2%

Cc1cc(C)n(CC2CCCN2C(=O)c2c(C)noc2C)n1 (stereo unspecified)
cytotoxicity at 10 µM: -13.8%

O=C(NCCNc1ncccn1)C1CC(=O)N(C2CCCC2)C1 (stereo unspecified)
cytotoxicity at 10 µM: -16.2%

CC(C)CN1CC(C(=O)NCCNc2ncccn2)CC1=O (stereo unspecified)
cytotoxicity at 10 µM: -23%

Cc1nc(C2CCCN2CCCc2nc3ccccc3o2)no1 (stereo unspecified)
cytotoxicity at 10 µM: -9.24%

O=C(NCCNc1ncccn1)N1CCN(C2CCCC2)CC1
cytotoxicity at 10 µM: -10%

COc1c(C2CCCN2CC(=O)Nc2ccncc2)c(C)nn1C (stereo unspecified)
cytotoxicity at 10 µM: -12.7%

Cc1ccc2cc(C(=O)N3CCC(Nc4cccnn4)CC3)[nH]c2c1
cytotoxicity at 10 µM: -21%

CC(Cn1ccnc1)NC(=O)N1CCCN(Cc2cccs2)CC1 (stereo unspecified)
cytotoxicity at 10 µM: -12.4%

Cc1nc(C)n(CC2CN(CCC(=O)N3CCCCC3)CCO2)n1 (stereo unspecified)
cytotoxicity at 10 µM: -4.64%

O=C(CCSc1ccccc1F)NS(=O)(=O)c1ccc2c(c1)OCCO2
cytotoxicity at 10 µM: -0.841%

O=C(CCc1ccc(F)cc1)NS(=O)(=O)c1ccc2c(c1)OCCO2
cytotoxicity at 10 µM: -12.8%

Cc1nnc(CN2CCN(CCOc3ccccc3C#N)CC2)n1C
cytotoxicity at 10 µM: -5.8%

O=C(NCc1cc[nH]n1)N1CCCCC(N2CCCC2)C1 (stereo unspecified)
cytotoxicity at 10 µM: -11.5%

COc1cccc(CCNC(=O)CN2CCCC2c2noc(C)n2)c1 (stereo unspecified)
cytotoxicity at 10 µM: -0.489%

CC(NC(=O)CCC(=O)c1cccs1)c1nnc2n1CCCCC2 (stereo unspecified)
cytotoxicity at 10 µM: -7.76%

COCCN(Cc1nc2c(cnn2C)c(=O)[nH]1)Cc1ccco1
cytotoxicity at 10 µM: -5.04%

O=C(C1CCCCC1)N1CC2(CCNCC2)C1
cytotoxicity at 10 µM: -8.58%

CCOC(=O)N1CC2(CCNCC2)c2cc(Cl)ccc21
cytotoxicity at 10 µM: -0.449%

Cc1ccc(CN2CCCC3(CCCC(=O)N3)C2)s1 (stereo unspecified)
cytotoxicity at 10 µM: -0.361%

Cn1cnc(S(=O)(=O)N2CC3(CCN(Cc4ccncc4)C3)C2)c1
cytotoxicity at 10 µM: -113%

Cn1nnc2c1CCN(Cc1ccccn1)C2COCc1ccccc1 (stereo unspecified)
cytotoxicity at 10 µM: -117%

CC[C@@H]1N(Cc2ccc(F)cc2)CCC[C@]12CCC(=O)N2C
cytotoxicity at 10 µM: 9.42%

CC(=O)N1[C@H](Cn2cncn2)C[C@@H]2CN(c3ncc(F)cn3)CC[C@@H]21
cytotoxicity at 10 µM: -5.09%

CS(=O)(=O)N1C[C@@H]2CC[C@H]1CN(Cc1ccncc1)C2
cytotoxicity at 10 µM: -2.34%

CN(C)S(=O)(=O)N1C[C@@H]2C[C@H](C(=O)NCc3ccccc3)[C@H](C1)O2
cytotoxicity at 10 µM: 4.09%
